Laboratory results reported in paper PMC7008087 (Biochimica et biophysica acta. Molecular cell research, 2019).
One block for each molecule: values may come before it.

Legend:
p44/42 = p44/42 MAPK phosphorylation; type: cell-based, human
Akt = Akt phosphorylation; type: cell-based, human
H441 and Calu-3 cells = experiment: Cell-proliferation, H441 and Calu-3 reported together; type: cell-based, human; details: for effect on Bn-stimulated increase in cell-proliferation: H441 and Calu-3 cells, Bn 1 μM, 24 hr, CCK-8 and MTS
EGFR = EGFR phosphorylation; type: cell-based, human; details: for EC50, EGFR phosphorylation: mean ± SEM of three independent experiments
Procedure, shortened: (§1)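 H441 or H2087 cells at 80% confluence were serum-starved overnight, then given Bn (0.1-100 nM) or NRG-1 (0.1-100 ng/mL) for 3 min. Cells were lysed in RIPA buffer (pH 7.6) and protein was measured by BCA. Lysates were run on a 4–20% gel and blotted for phospho-EGFR Tyr1068, HER2 Tyr1248 and HER3 Tyr1289, with tubulin as loading control. Bands were read by densitometry as % basal; mean ± SEM, ≥3 experiments.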

HER2 = HER2 phosphorylation; type: cell-based, human; details: for EC50, HER2 phosphorylation: mean ± SEM of three independent experiments
Procedure, shortened: as §1

HER3 = HER3 (Homo sapiens, UniProt P21860); experiment: HER3 phosphorylation; type: cell-based; details: for EC50, HER3 phosphorylation: mean ± SEM of three independent experiments
Procedure, shortened: as §1

EGFR, HER2, and HER3 = experiment: EGFR, HER2 and HER3 phosphorylation reported together; type: cell-based, human
Procedure, shortened: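 Time course: serum-starved (overnight) H441, H2087 or Calu-3 cells were stimulated with Bn 100 nM or NRG-1 100 ng/mL for 3-60 min. Cells were lysed in RIPA and blotted for phospho-EGFR (Tyr1068), HER2 (Tyr1248) and HER3 (Tyr1289) using primary antibodies at 1:1000 overnight at 4 °C. Tubulin served as loading control, and background-subtracted densitometry was expressed as % of basal.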

HER3/EGFR = HER3/EGFR heterodimerization; type: cell-based, human; details: H441 and Calu-3 cells; 100 nM Bn or 100 ng/mL NRG-1
Procedure, shortened: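 Serum-starved (overnight) 80%-confluent cells treated with test peptide (100 nM) or reference ligand (100 ng/mL); lysed in RIPA (pH 7.6), sonicated, cleared. 800 μg protein with anti-HER3 antibody, 1 hr at 4 °C, then protein A/G agarose overnight at 4 °C; five RIPA washes. Immunoblotted for partner receptors by chemiluminescence; background-subtracted densitometry as ratio to untreated control; whole-extract tubulin as loading control.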

HER3/HER2 = HER3/HER2 heterodimerization; type: cell-based, human; details: H441 and Calu-3 cells; 100 nM Bn or 100 ng/mL NRG-1
Procedure, shortened: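 Serum-starved H441 and Calu-3 cells received no addition, 100 nM Bn or 100 ng/mL NRG-1. RIPA lysate (800 μg protein) was incubated with anti-HER3 antibody for 1 hr at 4 °C, then with protein A/G agarose overnight at 4 °C. Beads were washed five times in RIPA and boiled in Laemmli buffer. Partners were detected by Western blot, with tubulin from whole-cell extract as loading control; values are given as ratio to control.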

[1] = H441 cells, NRG-1 0.1-100 ng/mL, 3 min
[2] = H2087 cells, 100 nM Bn or 100 ng/mL NRG-1, 3 min
[3] = H441 cells, dose-response, 3 min, Bn 100 nM maximal, NRG-1 0.1-100 ng/mL
[4] = Calu-3 cells, Bn 100 nM or NRG-1 100 ng/mL
[5] = Wortmannin 1 μM or LY294002 10 μM

Molecule: COc1cc2ncnc(Nc3ccc(F)c(Cl)c3)c2cc1OCCCN1CCOCC1 [gefitinib]
effect on Bn-stimulated phosphorylation of p44/42 (p44/42; H441 cells, gefitinib 10 μg/mL or EGFR knockdown, Bn 100 nM, 15 min): did not affect | activity at 10 µg/mL (p44/42; Homo sapiens, NCI-H441, read-out: basal phosphorylation of p44/42 (% of control)): 75% | effect on Bn-induced increment of Akt phosphorylation (Akt): no significant inhibitory effect | activity at 10 µg/mL (Akt; Homo sapiens, NCI-H441, read-out: basal phosphorylation of Akt (% of control)): 79% | effect on Bn-stimulated increase in cell-proliferation (H441 and Calu-3 cells; gefitinib 10 μg/mL): no effect | activity at 10 µg/mL (H441 and Calu-3 cells; Homo sapiens, 24 h, read-out: basal stimulation (% of control)): 36 to 45%

EC50, EGFR phosphorylation (EGFR; [1]): 4.9 ± 0.9 ng/mL | EC50, EGFR phosphorylation (EGFR; H2087 cells, NRG-1, 3 min): 9.7 ± 1.3 ng/mL | EC50, HER2 phosphorylation (HER2; [1]): 16.3 ± 3.4 ng/mL | EC50, HER2 phosphorylation (HER2; H2087 cells, NRG-1, 3 min): 7.8 ± 2.0 ng/mL | phosphorylation of HER3 maintained at 60 minutes (fold increase) (HER3; H441 cells, NRG-1 100 ng/mL, 60 minutes, p < 0.05 vs. control): 20 fold | maximal HER3 phosphorylation (fold increase) (HER3; [3]): 44 fold | HER3 phosphorylation (fold increase) (HER3; [2]): 21 fold | duration of HER3 phosphorylation (HER3; H2087 cells, NRG-1 100 ng/mL): prolonged phosphorylation
Molecule: neuregulin-1 [NRG-1]
maximum EGFR phosphorylation (fold increase) (EGFR; [2]): 5.2 fold | maximal HER2 phosphorylation (fold increase) (HER2; [3]): 34 fold | HER2 phosphorylation (fold increase) (HER2; [2]): 22 fold | duration of HER2 phosphorylation (HER2; H2087 cells, NRG-1 100 ng/mL): prolonged phosphorylation | phosphorylation of p44/42 at 60 minutes (p44/42; [4]): still present | stimulation time of maximum phosphorylation of p44/42 (p44/42; H441, H2087 and Calu-3 cells, Bn 100 nM or NRG-1 100 ng/mL): 15 min | phosphorylation of p44/42 at 60 minutes (p44/42; H441 and H2087 cells, Bn 100 nM or NRG-1 100 ng/mL): not maintained at 60 minutes | time of maximum phosphorylation of Akt (Akt; H441, H2087 and Calu-3 cells, NRG-1 100 ng/mL): 60 min | stimulation time of maximum EGFR, HER2 and HER3 phosphorylation (EGFR, HER2, and HER3; [4]): 30 to 60 min | maximal stimulation compared with Bn (EGFR, HER2, and HER3; H441, H2087 and Calu-3 cells, Bn 100 nM, NRG-1 100 ng/mL): greater than that seen with Bn | time of maximum phosphorylation of EGFR, HER2, and HER3 (EGFR, HER2, and HER3; H441 cells, Bn 100 nM or NRG-1 100 ng/mL): 3 min | HER3/EGFR heterodimerization (HER3/EGFR): induced HER3/EGFR | HER3/HER2 heterodimerization (HER3/HER2): HER3/HER2 heterodimerization in both cell-lines

Molecule: O=c1cc(N2CCOCC2)oc2c(-c3ccccc3)cccc12 [LY294002]
effect on Bn-stimulated increase in cell-proliferation (H441 and Calu-3 cells; [5]): no significant effect

Molecule: COC[C@H]1OC(=O)c2coc3c2[C@@]1(C)C1=C(C3=O)[C@@H]2CCC(=O)[C@@]2(C)C[C@H]1OC(C)=O [Wortmannin, wortmannin]
effect on Bn-stimulated increase in cell-proliferation (H441 and Calu-3 cells; [5]): no significant effect

EC50, HER3 phosphorylation (HER3; [1]): 14.3 ± 1.7 ng/mL | EC50, HER3 phosphorylation (HER3; H2087 cells, NRG-1, 3 min): 8.1 ± 1.7 ng/mL
B1: neuregulin-1 (protein)
chain: TSHLVKCAEKEKTFCVNGGECFMVKDLSNPSRYLCKCPNEFTGDRCQNYVMASFYKHLGIEFMEAEELYQK
modifications: the alternative R&D product is the beta1 ECD (2-246)
